# ChEMBL document CHEMBL1909630, “Azaxanthene based selective glucocorticoid receptor modulators: design, synthesis, and pharmacological evaluation of (S)-4-(5-(1-((1,3,4-thiadiazol-2-yl)amino)-2-methyl-1-oxopropan-2-yl)-5H-chromeno[2,3-b]pyridin-2-yl)-2-fluoro-N,N-dimethylbenzamide (BMS-776532) and its methylene homologue …” (J Med Chem, 2011)
# Activity calls are given as the source filed them. The rule behind the calls is not given here.
# Key:
# Glucocorticoid receptor = molecular target: T1, Glucocorticoid receptor (Homo sapiens, UniProt P04150); experiment: Transactivation activity at glucocorticoid receptor alpha human 13D3/Huh7 cells assessed as induction of TAT activity after 4 hrs by spectrophotometry; type: cell-based, Huh-7
# T1 sequence (P04150 whole entry): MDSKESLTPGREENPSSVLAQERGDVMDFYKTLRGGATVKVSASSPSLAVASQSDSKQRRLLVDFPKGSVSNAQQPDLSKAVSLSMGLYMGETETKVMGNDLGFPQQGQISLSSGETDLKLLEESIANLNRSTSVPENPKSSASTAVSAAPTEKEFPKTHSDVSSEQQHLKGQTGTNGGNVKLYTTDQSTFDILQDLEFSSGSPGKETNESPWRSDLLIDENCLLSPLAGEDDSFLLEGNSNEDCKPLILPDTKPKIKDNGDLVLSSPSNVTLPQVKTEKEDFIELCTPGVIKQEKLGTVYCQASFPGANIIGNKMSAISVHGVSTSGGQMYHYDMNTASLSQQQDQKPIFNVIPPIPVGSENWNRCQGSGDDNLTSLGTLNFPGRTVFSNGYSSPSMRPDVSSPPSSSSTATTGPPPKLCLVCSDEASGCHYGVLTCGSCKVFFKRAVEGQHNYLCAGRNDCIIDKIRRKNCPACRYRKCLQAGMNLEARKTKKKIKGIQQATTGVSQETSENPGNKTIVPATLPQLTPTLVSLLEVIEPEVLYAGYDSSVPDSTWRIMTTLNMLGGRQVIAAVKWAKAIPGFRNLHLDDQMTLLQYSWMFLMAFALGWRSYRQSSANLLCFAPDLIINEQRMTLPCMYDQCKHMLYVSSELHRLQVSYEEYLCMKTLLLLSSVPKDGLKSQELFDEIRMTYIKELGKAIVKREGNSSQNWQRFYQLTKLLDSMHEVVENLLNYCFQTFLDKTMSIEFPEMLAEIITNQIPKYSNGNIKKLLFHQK
# Rattus norvegicus [1] = experiment: Antiinflammatory activity in Freund's complete adjuvant-induced Lewis rat arthritis model assessed as reduction in paw swelling at 25 mg/kg/day, po qd for 21 days; type: functional, organism-based
# In short: (§1)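 Male Lewis rats were inoculated with Mycobacterium butyricum in incomplete Freund's adjuvant. Oral dosing was daily and preventative, running from day 0 to day 21. Onset and progression of arthritis were followed, and ED50 was estimated from the dose response.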
# Rattus norvegicus [2] = experiment: Antiinflammatory activity in Freund's complete adjuvant-induced Lewis rat arthritis model assessed as reduction in paw swelling at 50 mg/kg/day, po qd for 21 days; type: functional, organism-based; in short: as §1
EC50 (Glucocorticoid receptor) [nM],Compound,Activity (Rattus norvegicus [1]),Activity (Rattus norvegicus [2])
88,CCN(C)C(=O)c1ccc(-c2ccc3c(n2)Oc2ccccc2[C@@H]3C(C)(C)C(=O)Nc2nncs2)cc1F,Active,–
150,CN(C)C(=O)c1ccc(-c2ccc3c(n2)Oc2ccccc2[C@H]3C(C)(C)C(=O)Nc2nncs2)cc1F,–,Active
